EBNA-1 inh = blocks EBNA-1 binding to DNA; EBNA-1 DNA binding, fluorescence polarization; inhibition, % at 14.8 µM; 0.34% of 300,000 active; in the data active means inhibition above about 28%
EBV gp42 inh = blocks Epstein-Barr virus glycoprotein 42 binding; Q1HVG2; Fluorescence polarization binding assay, mP read-out; inhibition, % (tested at 21.74 µM); 0.42% of 220,000 active; in the data active means inhibition above about 50%
ZTA DNA inh = blocks Epstein-Barr virus ZTA, an EBNA-1 counter-screen | P03206 | ZTA-DNA binding, fluorescence polarization | inhibition, % at 11 µM | 0.15% of 320,000 active; in the data active means inhibition above about 33%
MEX-5 binding = C. elegans MEX-5 TCR-2 RNA binding activity; AID 1832; Q9XUB2; activity score (negative = inhibition of binding), % at 10 µM; 0.38% of 300,000 active; MEX-5/FITC-TCR2 RNA binding, fluorescence polarization; hits give low values;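 active means inhibition past about -25% in most replicates, and total fluorescence under double the plate's negative control median, limit read from the data; inconclusive means replicates evenly split on the limit, or fluorescence at least double controls; inactive means too little inhibition in most replicates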;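 further: 0% = DMSO and -100% = 5 µM competing unlabeled TCR2 RNA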
Target sequence (Q9XUB2 whole entry, looked up): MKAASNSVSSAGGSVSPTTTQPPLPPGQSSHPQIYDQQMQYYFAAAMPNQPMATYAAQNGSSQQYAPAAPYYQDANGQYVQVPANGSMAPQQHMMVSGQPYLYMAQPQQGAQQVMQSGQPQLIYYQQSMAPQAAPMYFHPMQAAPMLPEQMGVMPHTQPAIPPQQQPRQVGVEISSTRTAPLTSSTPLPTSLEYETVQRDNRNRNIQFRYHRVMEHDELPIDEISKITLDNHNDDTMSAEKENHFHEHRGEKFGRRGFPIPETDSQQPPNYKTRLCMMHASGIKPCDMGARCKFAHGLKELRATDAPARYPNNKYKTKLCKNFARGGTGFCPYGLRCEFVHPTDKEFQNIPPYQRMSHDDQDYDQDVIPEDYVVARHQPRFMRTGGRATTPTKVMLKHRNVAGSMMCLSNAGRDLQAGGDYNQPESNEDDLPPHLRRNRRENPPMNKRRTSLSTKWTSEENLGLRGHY
HCV NS3 hel inh = blocks Hepatitis C virus NS3 helicase unwinding | AID 1800 | 0.56% of 290,000 active | inhibition, % at 10.9 µM | NS3 helicase DNA unwinding, Cy5 molecular beacon fluorescence;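 active means inhibition above the mean of all tested compounds plus 3 SD, set per campaign, cut at about 35% in these data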;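 further: 0% = DMSO wells and 100% = thioflavine S control wells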
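System: NS3 helicase fragment of HCV / Schedule: 1 h at 25 °C / Control set: DMSO alone as 0% and 110 µM thioflavine S as 100% / Reagent: Cy5/quencher beacon DNA duplex and ATP to start / Technique: Cy5 fluorescence / Replication: singlicate / Evaluation: % inhibition of end-to-start signal ratio versus controls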
core dimer inh = blocks dimerization of HCV core protein; TR-FRET GST/Flag-core106 dimerization, 1536-well; inhibition, % at 5 µM; 0.33% of 300,000 active; AID 1899;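 active means inhibition above the mean of all tested compounds plus 3 SD, set per screening campaign, cut at about 45% in these data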
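System: GST-tagged and Flag-tagged HCV core protein residues 1-106 / Input: core106 proteins, GST 13.5 nM and Flag 17 nM / Buffer or medium: KF-containing HEPES buffer, pH 7.45, DTT, CHAPS, BSA / Probe or stimulus: Eu-anti-GST and XL665-anti-Flag labelled anti-tag antibodies / Schedule: 4 h, 22.5 °C incubation / Technique: TR-FRET 671 and 617 nm emission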
* hit, by the source's call; ? = inconclusive; / = no result given; + = active, no number. Shown are actives, neighbours in structure and some others; about 1.7% of the full set was active somewhere.

SMILES	EBNA-1 inh	EBV gp42 inh	ZTA DNA inh	MEX-5 binding	HCV NS3 hel inh	core dimer inh
CCOC(=O)Cn1c(-c2ccccn2)nc2ccccc21	-1	-14	0	0	-1	-1
COCCn1c(=O)[nH]c2cc(C(=O)NCCc3ccc(S(N)(=O)=O)cc3)ccc2c1=O	-12	-4	-11	2	-13	4
C#Cc1ccc([C@@H]2C=C(C(=O)NCc3ccccc3)O[C@H](OCc3ccc(CO)cc3)C2)cc1	19	-10	-3	3	13	47*
O=C(N/N=C/c1ccccc1)c1ccc(CN2C(=O)c3cccc4cccc2c34)cc1	10	-88	-11	2	-13	13
CCOCCCNC(=O)CCC(=O)NNc1nc2ccccc2c2nc(C)nn12	-6	-26	2	-39*	5	-13
COc1ccc(CNC(=O)C(C)Sc2nc3ccccc3c(=O)n2CC2CCCO2)cc1 (stereo unspecified)	/	/	-21	/	/	/
CCc1cc(CNC(=O)c2ccc(OC3CCN(C(C)=O)CC3)c(OC)c2)on1	-2	/	-6	1	6	-3
Nc1cccc2c1C(=O)N(CC(=O)NC13CC4CC(CC(C4)C1)C3)C2=O	-3	64*	-2	0	-11	4
O=C(Nc1ccc(-n2nncc2-c2ccco2)cc1)c1cc2ccccc2oc1=O	19	24	-2	-1	17	77*
N=c1c(S(=O)(=O)c2ccc(Cl)cc2)cc2c(=O)n3ccccc3nc2n1C1CCCC1	-3	/	-6	-35*	-14	12
CCN(CC)C(=O)Cn1cc(C(=O)C(=O)N(C)C2CCN(C)CC2)c2ccccc21	5	/	-6	2	3	-4
Cc1cc(C(=O)CSc2nc3ccccc3n2CCC#N)c(C)n1Cc1cccs1	34*	-3	17	-2	22	11
COC(=O)c1ccccc1NC(=O)CN1C(=O)C2CCCN2c2ncc(Cl)cc21 (stereo unspecified)	4	-25	3	-2	-4	50*
COc1ccccc1NC(=S)NC(=O)/C=C/c1ccco1	-7	7	4	4	11	7
Cc1ccc2[nH]c3c(=O)n(Cc4ccncc4)cnc3c2c1	-5	2	-8	-1	-1	-3
CCc1ccc(C2C(C#N)=C(N)SC(N)=C2C#N)s1	-2	-43	4	-2	22	53*
CCCCNc1c(N)n(CCCC)c(=O)[nH]c1=O	-12	38	-4	?	-8	-5
Clc1cccc2c3c([nH]c12)CCNC3	0	/	1	-1	-20	-1
COc1ccccc1NC(=O)C(C)N(C)Cc1ccc(Cl)s1 (stereo unspecified)	6	/	1	-1	-4	-2
COc1ccc(C(CC(=O)O)NS(=O)(=O)c2ccc3c(c2)N(C(C)=O)CC(C)O3)cc1 (stereo unspecified)	-10	/	1	-2	-3	0
O=C(Cn1ccc(NC(=O)OCc2ccccc2)nc1=O)NCCCn1ccnc1	/	/	-16	/	/	/
Cc1cccc(C(=O)N[C@H](C(=O)Nc2cccc(S(=O)(=O)N3CCCC3)c2)C(C)C)c1	4	-11	-3	1	-8	2
CC(C)(C)c1ccc(/C=N/NC(=S)Nc2cccnc2)cc1	-2	5	-19	-1	12	3
C=CCSc1nc2sc3c(c2c(=O)n1CC=C)CCc1ccccc1-3	4	-6	2	/	-3	0
COC(=O)/C(C#N)=C/c1ccc(-c2ccc(S(N)(=O)=O)cc2)o1	8	-7	4	-11	19	-5
SMILES	EBNA-1 inh	EBV gp42 inh	ZTA DNA inh	MEX-5 binding	HCV NS3 hel inh	core dimer inh
O=C(NCC1OCCc2ccccc21)c1ccc(NC(=O)c2ccc(Cl)cc2)cc1 (stereo unspecified)	32*	-15	1	-3	-3	5
O=C(NCc1ccccc1)c1ccc2nc(-c3ccco3)c(-c3ccco3)nc2c1	17	2	9	-1	24	73*
Cn1nccc1C(=O)Nc1sc2c(c1C#N)CCCC2	5	/	-10	-1	-2	1
O=C1CCNc2ccc(-c3ccccc3)cc21	-5	+	7	-67*	0	19
CCCCOC(=O)c1ccc(N=Nc2c(C)c(C#N)c(O)[nH]c2=O)cc1	0	-35	1	-63*	19	22
Cc1ccc(OCCOC(=O)c2cccc(S(=O)(=O)N3CC(C)OC(C)C3)c2)cc1 (stereo unspecified)	/	/	3	/	/	/
COc1cccc(C2/C(=C(\O)c3ccc4c(c3)OCCO4)C(=O)C(=O)N2c2nnc(C)s2)c1 (stereo unspecified)	-11	/	5	/	-1	0
CC(=O)CSc1ncnc2scc(-c3ccc(F)cc3)c12	0	-9	13	0	-9	8
O=c1oc2ccccc2nc1/C=C(O)/C=C\c1ccccc1	-9	-20	-24	2	34	50*
Cc1cccc(N2CC(C(=O)Nc3nnc(SCC(=O)Nc4nccs4)s3)CC2=O)c1 (stereo unspecified)	18	-29	-3	-3	3	50*
O=C(c1cnn(-c2ccccc2)c1)c1cc(F)ccc1O	8	/	-10	0	-5	5
O=c1[nH]n(-c2ncnc3c2cnn3-c2ccccc2)c(=O)c2ccccc12	-1	-8	16	-39*	-11	0
COCCN1C=C2C(=O)C(C)(OC(=O)CCC(=O)OC)C(=O)C(Br)=C2C=C1c1ccc(OC)cc1 (stereo unspecified)	4	/	-2	-18	/	4
CN1CCc2cccc3c2[C@H]1Cc1ccc(O)c(O)c1-3	-5	-1	-1	-84*	-43	-11
O=C(CNS(=O)(=O)c1ccc(Cl)c(C(F)(F)F)c1)NC1CCCCCC1	/	/	-20	/	/	/
CC/C(=N/N=C(/CC)c1ccc(O)cc1)c1ccc(O)cc1	-14	/	-8	0	/	0
CCN1/C(=C/C=C/C=C/C=C/c2sc3ccccc3[n+]2CC)Sc2ccccc21	42*	/	60*	27	-59	28
CCc1ccc(S(=O)(=O)Nc2ccc(O)c3c(=O)cc(-c4ccccc4Cl)oc23)cc1	8	-22	-6	0	/	9
CC(=O)c1sc(NC(=O)COc2ccc([N+](=O)[O-])cc2)nc1C	-1	-11	-1	-3	-3	13
O=C(c1nc2n(n1)C(c1ccc(Cl)cc1)C=C(c1ccccc1)N2)N1CCOCC1 (stereo unspecified)	5	77*	-7	-16	5	3
CCOC(=O)C1=C(CSc2nc3c(cc2C#N)CN(C)CC3)OC(N)=C(C#N)C1c1ccc(Cl)cc1 (stereo unspecified)	0	-15	-1	1	-5	57*
Cc1ccc(NC(=O)CN2C(=O)S/C(=C/c3ccc(O)c([N+](=O)[O-])c3)C2=O)cc1C	/	65*	/	/	30	/

Screening results deposited in PubChem by several laboratories.
